One block for each compound: values may come before it.
Assays:
[1] = target: Thromboxane A2 receptor (Oryctolagus cuniculus); test: Ability to inhibit U-46,619-induced contraction of isolated strips of rabbit thoracic aorta, which is the measure of thromboxane receptor antagonism; details: read-out: pA2 (converted)
Oryctolagus cuniculus [2] = species: Oryctolagus cuniculus; test: Ability to inhibit the contractile effect of […] on rabbit aorta was determined; assay type: functional; details: read-out: pA2 (converted)
Homo sapiens [3] = species: Homo sapiens; test: Ability to inhibit aggregate formation in human platelets induced by arachidonic acid.; assay type: functional
Thromboxane A2 receptor = target: T1, Thromboxane A2 receptor (Rattus norvegicus, UniProt P34978); test: Ability to inhibit U-46,619-induced contraction of isolated strips of rat aorta, which is the measure of thromboxane receptor antagonism; assay type: functional; details: read-out: pA2 (converted)
T1 sequence (P34978 whole entry): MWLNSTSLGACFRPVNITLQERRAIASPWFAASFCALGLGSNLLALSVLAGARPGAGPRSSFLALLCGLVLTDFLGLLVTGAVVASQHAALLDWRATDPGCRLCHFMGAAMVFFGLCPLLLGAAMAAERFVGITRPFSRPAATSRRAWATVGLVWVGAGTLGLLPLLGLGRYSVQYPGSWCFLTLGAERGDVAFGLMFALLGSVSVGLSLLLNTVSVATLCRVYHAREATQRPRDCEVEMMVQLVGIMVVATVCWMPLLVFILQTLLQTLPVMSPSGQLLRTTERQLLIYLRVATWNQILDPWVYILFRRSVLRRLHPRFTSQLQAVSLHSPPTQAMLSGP

Cavia porcellus [4] = species: Cavia porcellus; test: Compound was tested for the concentration that inhibited the bronchoconstriction induced by U 46619 for a period exceeding 2 h.; assay type: functional
Cavia porcellus [5] = species: Cavia porcellus; test: Inhibition of the response to PGE-2 in guinea pig ileum was determined; assay type: functional; details: read-out: pA2 (converted)
Cavia porcellus [6] = species: Cavia porcellus; test: Ability to inhibit relaxant effect of PGE-2 on guinea pig trachea was determined; assay type: functional; details: read-out: pA2 (converted)
Cavia porcellus [7] = species: Cavia porcellus; test: Ability to antagonise the actions of crude SRSA on guinea pig ileum was determined; assay type: functional; details: read-out: pA2 (converted)
Homo sapiens [8] = species: Homo sapiens; test: Compound was tested for the concentration in human platelet -rich plasma that did not modify PGI-2 inhibition of ADP- induced aggregation.; assay type: functional
Oryctolagus cuniculus [9] = species: Oryctolagus cuniculus; test: Ability to inhibit the contractile effect of PGE-2 on rabbit aorta was determined; assay type: functional; details: read-out: pA2 (converted)
Rattus norvegicus [10] = species: Rattus norvegicus; test: Ability to inhibit norepinephrine -induced contraction of isolated strips of rat aorta, […]; assay type: functional; details: read-out: pA2 (converted)
[11] = target: thromboxane A2 (TxA2) receptor (Cavia porcellus, UniProt A0A286Y4I8); test: Ability to inhibit U-46,619-induced contraction of isolated strips of guinea pig tracheal chain, which is the measure of thromboxane receptor antagonism; assay type: functional; details: read-out: pA2 (converted)
Cavia porcellus [12] = species: Cavia porcellus; test: Ability to inhibit the contractile effect of PGF2-alpha on guinea pig trachea; details: read-out: pA2 (converted)
Homo sapiens [13] = species: Homo sapiens; test: Ability to inhibit aggregate formation in human platelets induced by collagen; assay type: functional
Cavia porcellus [14] = species: Cavia porcellus; test: Ability to inhibit the contractile effect of PGE-2 on guinea pig trachea; assay type: functional; details: read-out: pA2 (converted)
Rattus norvegicus [15] = species: Rattus norvegicus; test: Inhibition of the response to […] in rat colon was determined; assay type: functional; details: read-out: pA2 (converted)
Oryctolagus cuniculus [16] = species: Oryctolagus cuniculus; test: Compound was tested for the antagonist serotonin- and norepinephrine-induced contractions of rabbit aorta.; assay type: functional
Procedure, shortened: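 Rabbit aortic strips contracted with serotonin or norepinephrine and tested in the presence of the antagonist at concentrations up to 2×10^-5 M.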

Rattus norvegicus [17] = species: Rattus norvegicus; test: Ability to inhibit the contractile effect of PGD-2 on rat aorta was determined; assay type: functional; details: read-out: pA2 (converted)

Kb [1]: 0.501 µM
Structure (SMILES): O=C(O)CCC/C=C\C[C@@H]1COCO[C@@H]1c1ccccc1

Kb [1]: > 20 µM
Structure (SMILES): CC1(C)OC[C@H](C/C=C\CCCC(=O)O)[C@@H](c2ccccc2)O1

Kb [1]: > 20 µM
Structure (SMILES): O=C(O)CCC/C=C\C[C@H]1COCO[C@@H]1c1ccccc1

Kb (Thromboxane A2 receptor): 0.145 µM | Kb [11]: 0.263 µM | Kb [1]: 0.501 µM
Structure (SMILES): CC1(C)OC[C@@H](C/C=C\CCCC(=O)O)[C@@H](c2ccccc2)O1
Kb (Oryctolagus cuniculus [2]): 1.62 µM | KB (Homo sapiens [3]): 1.42e-05 | Activity (Cavia porcellus [4]): 5 mg/kg | Kb (Cavia porcellus [5]): > 20 µM | Kb (Cavia porcellus [6]): > 20 µM | Kb (Cavia porcellus [7]): > 20 µM | Concentration (Homo sapiens [8]): 100 µM | Kb (Oryctolagus cuniculus [9]): 6.76 µM | Kb (Rattus norvegicus [10]): > 20 µM | Kb (Cavia porcellus [12]): 11.2 µM | KB (Homo sapiens [13]): 9.12e-06 | Kb (Cavia porcellus [14]): 10.5 µM | Kb (Rattus norvegicus [15]): > 20 µM | Concentration (Oryctolagus cuniculus [16]): 20 µM | Kb (Rattus norvegicus [17]): 1.95 µM
